ChEMBL document CHEMBL4513216, “Probing the Open Global Health Chemical Diversity Library for Multistage-Active Starting Points for Next-Generation Antimalarials” (ACS Infect Dis, 2020)

Assay: Toxicity liver stage against HepG2, at 10uM
Assay type: cell-based
Set-up: test concentration 10 uM, cell line HepG2-A16-CD81EGFP
Details: human, HepG2-A16-CD81EGFP cells; read-out: INHIBITION
Summary of the method: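 Uninfected HepG2-A16-CD81EGFP cells, 3 × 10^3 per well, 1536-well, plated on prespotted compound at 10 μM final, parasite-free screening media added to match infected plates; puromycin 10 μM positive, DMSO 0.5% negative; run in parallel with 48 h PbLuc assay at 37 °C, 5% CO2; viability by CellTiter-Glo luminescence, normalized to controls.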

Structure (SMILES): C[C@@H](CO)Nc1cc(-c2cn[nH]c2)ncn1
- cytotoxicity at 10 µM: -10.6%

Structure (SMILES): Cc1ncc(-c2ccnc(N3CCC[C@@H]3CO)n2)c(-c2cccnc2)n1
- cytotoxicity at 10 µM: -8.49%

Structure (SMILES): CN(Cc1cccc(CCN)c1)Cc1cccc2ncccc12
- cytotoxicity at 10 µM: 7.82%

Structure (SMILES): c1cnc2c(-c3nccn3C[C@@H]3CCCN4CCCC[C@H]34)cccc2c1
- cytotoxicity at 10 µM: 1.83%

Structure (SMILES): Nc1nc(CCCNC(=O)c2ccccc2C2CCNC2)cs1 (stereo unspecified)
- cytotoxicity at 10 µM: -3.06%

Structure (SMILES): COCCC(=O)N[C@H]1CN(c2nc(C)c3c(n2)CCCC3)C[C@@H]1C1CC1
- cytotoxicity at 10 µM: -12.8%

Structure (SMILES): CC(C)Cn1cncc1Cn1cccc(C(F)(F)F)c1=O
- cytotoxicity at 10 µM: -10.2%

Structure (SMILES): Cc1cc(-c2ccccc2Cl)nc(N)n1
- cytotoxicity at 10 µM: -0.268%

Structure (SMILES): CN(Cc1csc(-c2cccs2)n1)C(=O)CCn1ccc(=O)[nH]c1=O
- cytotoxicity at 10 µM: 4.71%

Structure (SMILES): Cc1ccccc1C1CCCN(C(=O)c2c[nH]c(=O)c(Cl)c2)C1 (stereo unspecified)
- cytotoxicity at 10 µM: -59.8%

Structure (SMILES): CC(C)Oc1ccc(CN2CCCC(N3CCCC3)C2)cc1CO (stereo unspecified)
- cytotoxicity at 10 µM: 0.271%

Structure (SMILES): CN(Cc1noc2c1CCCC2)C(=O)Cn1cnc2ccccc2c1=O
- cytotoxicity at 10 µM: -52.4%

Structure (SMILES): Cc1ccc2nc(C)c(C)c(C(=O)NCCCn3ccnn3)c2c1
- cytotoxicity at 10 µM: 17.8%

Structure (SMILES): CCC(=O)Nc1cccc(OCC(=O)N(C)Cc2ccon2)c1
- cytotoxicity at 10 µM: 5.37%

Structure (SMILES): Fc1cccc(C2(CNC3CCCNC3)CCOCC2)c1 (stereo unspecified)
- cytotoxicity at 10 µM: 0.979%

Structure (SMILES): COCC1(CNC(=O)[C@@]23CNC[C@@H]2CN(C2CCCC2)C3)CC1
- cytotoxicity at 10 µM: -11.9%

Structure (SMILES): CCC(=O)NC(CC)c1ccccc1C (stereo unspecified)
- cytotoxicity at 10 µM: 5.14%

Structure (SMILES): Cc1cc(C)n(CC(=O)N2CCCCC2CCN(C)C)c(=O)n1 (stereo unspecified)
- cytotoxicity at 10 µM: -14.7%

Structure (SMILES): Cc1nn(-c2ccccc2)c(C)c1-c1ccnc(N2CCC(O)CC2)n1
- cytotoxicity at 10 µM: -1.74%

Structure (SMILES): CN(CCc1ccccc1)C1CCCN(Cc2nccn2C)C1 (stereo unspecified)
- cytotoxicity at 10 µM: -18.5%

Structure (SMILES): CCC(C(=O)NCc1ccncc1)N(c1ccc(OC)cc1)S(C)(=O)=O (stereo unspecified)
- cytotoxicity at 10 µM: -10.2%

Structure (SMILES): Cn1cc(C(=O)N2CCCC(Cc3nccs3)C2)cn1 (stereo unspecified)
- cytotoxicity at 10 µM: 3.83%

Structure (SMILES): CNc1nc(CNC(=O)Nc2cccc(-c3ncc(C)o3)c2)cs1
- cytotoxicity at 10 µM: -7.57%

Structure (SMILES): CCOC(=O)c1sc2ccsc2c1CNC(=O)COC
- cytotoxicity at 10 µM: 1.51%

Structure (SMILES): Cc1c(F)cc(C(=O)O)cc1S(=O)(=O)Nc1ccccc1
- cytotoxicity at 10 µM: -4.54%

Structure (SMILES): CC(O)CN1CCN(C(=O)Cc2ccccc2Cl)CC1 (stereo unspecified)
- cytotoxicity at 10 µM: -9.6%

Structure (SMILES): Cc1cnn(CC2CCCN2C(=O)CCc2cscn2)c1 (stereo unspecified)
- cytotoxicity at 10 µM: -11.9%

Structure (SMILES): CCc1noc(C)c1C(=O)N1CCCC1Cn1nc(C)cc1C (stereo unspecified)
- cytotoxicity at 10 µM: -5.48%

Structure (SMILES): CCc1nnc2n1CCN(C(=O)CN(C)Cc1ccccc1)C2
- cytotoxicity at 10 µM: -6.22%

Structure (SMILES): CC(=O)N1CCN(C(=O)NCc2csc(Br)c2)CC1
- cytotoxicity at 10 µM: -6.31%

Structure (SMILES): Cc1nnc2n1CCN(C(=O)c1cc(Cl)c(Cl)n1C)C2
- cytotoxicity at 10 µM: -4.05%

Structure (SMILES): NC(=O)c1cnn2c1NCC(CNCCCOc1ccccc1F)C2 (stereo unspecified)
- cytotoxicity at 10 µM: -5.56%

Structure (SMILES): COCCN1CCN(Cc2noc(C3CC3)n2)CC1C (stereo unspecified)
- cytotoxicity at 10 µM: 1.43%

Structure (SMILES): Cc1ccc(NC(=O)NCCCc2n[nH]c(N)c2C#N)cc1
- cytotoxicity at 10 µM: -4.71%

Structure (SMILES): COCCOc1ccc(NC(=O)C2CCC2)cn1
- cytotoxicity at 10 µM: -9.65%

Structure (SMILES): O=C(Cc1ccc2c(c1)OCCO2)NC1CCN(CC(F)F)CC1
- cytotoxicity at 10 µM: -9.86%

Structure (SMILES): CC(Cn1cccn1)NC(=O)NCc1ccccn1 (stereo unspecified)
- cytotoxicity at 10 µM: 6.79%

Structure (SMILES): CCNC(=O)C1CCN(Cc2csc(-c3ccc(C)o3)n2)CC1
- cytotoxicity at 10 µM: 6.26%

Structure (SMILES): CCN1CCN(CC(O)c2ccc(F)cc2)CC1 (stereo unspecified)
- cytotoxicity at 10 µM: -9.41%

Structure (SMILES): CN(C)c1cc(C(=O)N2CCCN(Cc3cscn3)CC2)ccn1
- cytotoxicity at 10 µM: -15%

Structure (SMILES): CCc1nc(C2CCCN2Cc2nc3ccccc3o2)no1 (stereo unspecified)
- cytotoxicity at 10 µM: 3.06%

Structure (SMILES): COc1cc2c(cc1CNC(Cc1cccs1)c1nccs1)OCO2 (stereo unspecified)
- cytotoxicity at 10 µM: -1.88%

Structure (SMILES): Cn1nc(CN2CCCC2)c2c1CN(C(=O)Nc1cccc(F)c1)CC2
- cytotoxicity at 10 µM: 5.98%

Structure (SMILES): Cn1ccnc1C(=O)NC[C@@H]1OC[C@H]2CN(CC3CC3)CC[C@H]21
- cytotoxicity at 10 µM: -115%

Structure (SMILES): c1cc(CNCC2OCCc3cn(CC4CCOCC4)nc32)ccn1 (stereo unspecified)
- cytotoxicity at 10 µM: 3.68%

Structure (SMILES): CCN1C(=O)C(c2ccccc2)CC12CCN(CCO)CC2 (stereo unspecified)
- cytotoxicity at 10 µM: 1.26%

Structure (SMILES): c1coc(CN2CCc3onc(Cn4cccc4)c3C2)c1
- cytotoxicity at 10 µM: 8.43%

Structure (SMILES): CC(C)CN1CCS(=O)(=O)[C@@H]2CCN(S(=O)(=O)N(C)C)CC[C@@H]21
- cytotoxicity at 10 µM: 7.25%

Structure (SMILES): COCCN1CCOCC2(CCCN(Cc3ccc(C)o3)C2)C1 (stereo unspecified)
- cytotoxicity at 10 µM: -5.58%

Structure (SMILES): Cc1ccc(C(=O)N2C[C@@H]3OCCN(CCN4CCCC4)[C@@H]3C2)cn1
- cytotoxicity at 10 µM: 2.39%

Structure (SMILES): COc1ccccc1CN1C[C@@H]2CN(Cc3cccnc3)CCO[C@@H]2C1
- cytotoxicity at 10 µM: 12.3%

Structure (SMILES): CN1[C@H](Cn2cncn2)C[C@@H]2CN(Cc3cccc(C#N)c3)CC[C@@H]21
- cytotoxicity at 10 µM: -9.78%

Structure (SMILES): CN(C)C(=O)[C@@H]1C[C@@H]2CCN(Cc3nccs3)C[C@@H]2O1
- cytotoxicity at 10 µM: 2.67%

Structure (SMILES): COc1cc(N2CCC3(CCCN(C(=O)c4cccnc4)C3)C2)ncn1 (stereo unspecified)
- cytotoxicity at 10 µM: -149%

Structure (SMILES): Cc1nc(CN2C[C@H]3C[C@H](C(=O)NCC4CC4)N(C)[C@H]3C2)cs1
- cytotoxicity at 10 µM: -5.13%

Structure (SMILES): O=C(NCC1CC1)[C@H]1C[C@H]2CN(C(=O)NCC3CCCCC3)C[C@@H]1O2
- cytotoxicity at 10 µM: 3.79%
